Structures are written as SMILES.

One assay addresses T1, Coagulation factor X (Oryctolagus cuniculus) (UniProt O19045).
T1 sequence (whole entry): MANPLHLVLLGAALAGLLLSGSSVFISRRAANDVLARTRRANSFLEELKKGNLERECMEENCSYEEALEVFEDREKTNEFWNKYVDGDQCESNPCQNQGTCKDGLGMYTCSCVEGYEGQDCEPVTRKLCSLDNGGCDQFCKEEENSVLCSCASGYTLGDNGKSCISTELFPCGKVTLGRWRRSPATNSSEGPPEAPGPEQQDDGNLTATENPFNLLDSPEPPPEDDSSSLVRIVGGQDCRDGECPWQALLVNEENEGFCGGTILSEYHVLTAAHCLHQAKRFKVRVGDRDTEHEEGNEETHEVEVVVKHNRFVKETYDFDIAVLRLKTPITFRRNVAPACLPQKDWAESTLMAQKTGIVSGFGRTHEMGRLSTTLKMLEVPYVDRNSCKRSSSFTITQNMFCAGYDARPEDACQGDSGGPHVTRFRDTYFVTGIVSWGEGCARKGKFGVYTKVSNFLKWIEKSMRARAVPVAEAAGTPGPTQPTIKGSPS
Kind of assay: Compound was tested for its inhibitory activity against Coagulation factor X at a concentration of 0.2 uM.
What is called inhibition is the relative decrease from the control value, in per cent. A lower inhibition goes with little suppression. For `O=C1[C@@H](NS(=O)(=O)c2cc3c(Cl)nccc3s2)CCN1Cc1cc2cc[nH]cc-2n1`, the inhibition worked out at 52%.

Another assay has as its target T1, Coagulation factor X (Oryctolagus cuniculus). Kind of assay: Compound was tested for its inhibitory activity against Coagulation factor X at a concentration of 0.3 uM.
In the case of `O=C1[C@@H](NS(=O)(=O)c2ccc(-c3ccc(Cl)s3)s2)CCN1Cc1cc2cc[nH]cc-2n1`, the inhibition stood at 53%.

For `O=C1[C@@H](NS(=O)(=O)c2cc3ncccc3s2)CCN1Cc1cc2[nH]cccc-2n1`, the inhibition amounted to 58%.

The next assay has the same target. Kind of assay: Compound was tested for its inhibitory activity against Coagulation factor X at a concentration of 0.4 uM.
Molecule `O=C1[C@@H](NS(=O)(=O)c2cc3nc(Cl)ccc3s2)CCN1CCNc1ccncc1` registered an inhibition of 50%.

For another assay the target is unchanged. The assay can be described thus: Compound was tested for its inhibitory activity against Coagulation factor X at a concentration of 0.5 uM.
Molecule `O=C1[C@@H](NS(=O)(=O)c2cc3cccnc3s2)CCN1Cc1cc2cc[nH]cc-2n1` registered an inhibition of 43%. On the same count and under the same terms, next, `O=C1[C@@H](NS(=O)(=O)c2cc3ccc(Cl)cc3s2)CCN1Cc1cc2c[nH]ccc-2n1`: 53%. In the case of `O=C1[C@@H](NS(=O)(=O)c2cc3nc(Cl)ccc3s2)CCN1Cc1cc2[nH]cccc-2n1`, the inhibition turned out to be 48%. On the same count and under the same terms, next, `O=C1[C@@H](NS(=O)(=O)c2cc3ccc(Cl)cc3s2)CCN1Cc1cc2[nH]cccc-2n1`: 64%; `O=C1[C@@H](NS(=O)(=O)c2cc3ccnc(Cl)c3s2)CCN1Cc1cc2cc[nH]cc-2n1`: 48%; `O=C1[C@@H](NS(=O)(=O)c2cc3c(Cl)nccc3s2)CCN1Cc1cc2[nH]cccc-2n1`: 50%.

The molecule `Cc1c(S(=O)(=O)N[C@H]2CCN(CCNc3ccncc3)C2=O)sc2cc(Cl)ccc12` showed an inhibition of 47%.

For another assay the target is unchanged. The assay can be described thus: Compound was tested for its inhibitory activity against Coagulation factor X at a concentration of 0.7 uM.
The molecule `O=C1[C@@H](NS(=O)(=O)c2cc3ncccc3s2)CCN1CCNc1ccncc1` displayed an inhibition of 50%.

The next assay shares this target. The assay can be described thus: Compound was tested for its inhibitory activity against Coagulation factor X at a concentration of 0.1 uM.
`O=C1[C@@H](NS(=O)(=O)c2ccc(-c3ccc(Cl)s3)s2)CCN1Cc1cc2c[nH]ccc-2n1` registered an inhibition of 62%. Still for that read-out and setting: to `O=C1[C@@H](NS(=O)(=O)c2cc3ncccc3s2)CCN1Cc1cc2cc[nH]cc-2n1` belongs 52%. The molecule `O=C1[C@@H](NS(=O)(=O)c2cc3ccc(Cl)cc3s2)CCN1CCNc1ccncc1` came in with an inhibition of 57%. Still for that read-out and setting: to `O=C1[C@@H](NS(=O)(=O)c2ccc(-c3ccc(Cl)s3)s2)CCN1CCNc1ccncc1` belongs 77%; to `O=C1[C@@H](NS(=O)(=O)c2cc3ccc(Cl)nc3s2)CCN1CCNc1ccncc1`, 53%. Same read-out and setting: to `O=C1[C@@H](NS(=O)(=O)c2cc3ccc(Cl)cc3s2)CCN1Cc1cc2cc[nH]cc-2n1` belongs 50%.

Another assay has the same target. The assay can be described thus: Inhibitory activity against coagulation factor X at a concentration of 1 uM. An outline of the steps:
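Triplicate screen. DMSO stocks were diluted to 1 µM final inhibitor in 0.05 M Tris, 0.15 M NaCl, 0.1% PEG-8000, pH 7.5. Incubated 30 min at rt with 1 nM fXa, then 200 µM Spectrozyme chromogenic substrate added. Initial rates read at 405 nm over 5 min in kinetic mode; % inhibition reported.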
Molecule `CC(C)(C)c1ccc(S(=O)(=O)N[C@H]2CCN(Cc3cc4[nH]cccc-4n3)C2=O)cc1` registered an inhibition of 22%. Still for that read-out and setting: next, `Cc1c(S(=O)(=O)N[C@H]2CCN(Cc3cc4[nH]cccc-4n3)C2=O)sc2ccc(Cl)cc12`: 40%; `O=C1[C@@H](NS(=O)(=O)c2cc3ncccc3s2)CCN1Cc1cc2c[nH]ccc-2n1`: 61%; `CC(C)(C)c1ccc(S(=O)(=O)N[C@H]2CCN(CCNc3ccncc3)C2=O)cc1`: 14%. The same measure, in the same setting: next, `O=C1[C@@H](NS(=O)(=O)c2cc3ccnc(Cl)c3s2)CCN1CCNc1ccncc1`: 23%; `O=C1[C@@H](NS(=O)(=O)c2ccc(-c3ccon3)s2)CCN1CCNc1ccncc1`: 22%. Same read-out and setting: to `O=C1[C@@H](NS(=O)(=O)c2ccc(-c3ccncc3)s2)CCN1Cc1cc2[nH]cccc-2n1` belongs 35%.

`O=C1[C@@H](NS(=O)(=O)c2ccc(-c3ccc(Cl)s3)s2)CCN1Cc1cc2[nH]cccc-2n1` yielded an inhibition of 42%. On the same count and under the same terms, to `CC(C)(C)c1ccc(S(=O)(=O)N[C@H]2CCN(Cc3cc4c[nH]ccc-4n3)C2=O)cc1` belongs 14%.

Turning to `O=C1[C@@H](NS(=O)(=O)c2ccc(-c3ccncc3)s2)CCN1Cc1cc2cc[nH]cc-2n1`, the inhibition is 50%.

Turning to `O=C1[C@@H](NS(=O)(=O)c2cc3cccnc3s2)CCN1Cc1cc2[nH]cccc-2n1`, the inhibition was 44%. The molecule `O=C1[C@@H](NS(=O)(=O)c2cc3cccnc3s2)CCN1CCNc1ccncc1` came in with an inhibition of 23%. In turn, `O=C1[C@@H](NS(=O)(=O)c2cc3ccc(Cl)nc3s2)CCN1Cc1cc2cc[nH]cc-2n1` gave an inhibition of 50%. With `O=C1[C@@H](NS(=O)(=O)c2cc3nc(Cl)ccc3s2)CCN1Cc1cc2c[nH]ccc-2n1`, the inhibition worked out at 58%. Same read-out and setting: to `O=C1[C@@H](NS(=O)(=O)c2nc3cc(Cl)ccc3[nH]2)CCN1Cc1cc2c[nH]ccc-2n1` belongs 31%; to `O=C1[C@@H](NS(=O)(=O)c2cc3c(Cl)nccc3s2)CCN1Cc1cc2c[nH]ccc-2n1`, 35%; to `O=C1[C@@H](NS(=O)(=O)c2nc3cc(Cl)ccc3[nH]2)CCN1CCNc1ccncc1`, 29%. Same read-out and setting: to `O=C1[C@@H](NS(=O)(=O)c2nc3cc(Cl)ccc3[nH]2)CCN1Cc1cc2cc[nH]cc-2n1` belongs 21%.

In turn, `CC(C)(C)c1ccc(S(=O)(=O)N[C@H]2CCN(Cc3cc4cc[nH]cc-4n3)C2=O)cc1` showed an inhibition of 57%. `Cc1c(S(=O)(=O)N[C@H]2CCN(Cc3cc4c[nH]ccc-4n3)C2=O)sc2ccc(Cl)cc12` returned an inhibition of 37%. The same measure, in the same setting: to `O=C1[C@@H](NS(=O)(=O)c2ccc(-c3ccccn3)s2)CCN1Cc1cc2c[nH]ccc-2n1` belongs 11%; to `O=C1[C@@H](NS(=O)(=O)c2cc3cccnc3s2)CCN1Cc1cc2c[nH]ccc-2n1`, 18%; to `O=C1[C@@H](NS(=O)(=O)c2ccc(-c3ccncc3)s2)CCN1CCNc1ccncc1`, 41%. On the same count and under the same terms, to `O=C1[C@@H](NS(=O)(=O)c2nc3cc(Cl)ccc3[nH]2)CCN1Cc1cc2[nH]cccc-2n1` belongs 14%; to `O=C1[C@@H](NS(=O)(=O)c2cc3ccc(Cl)nc3s2)CCN1Cc1cc2c[nH]ccc-2n1`, 51%; to `O=C1[C@@H](NS(=O)(=O)c2cc3ccnc(Cl)c3s2)CCN1Cc1cc2[nH]cccc-2n1`, 45%. Still for that read-out and setting: next, `O=C1[C@@H](NS(=O)(=O)c2ccc(-c3ccon3)s2)CCN1Cc1cc2cc[nH]cc-2n1`: 49%. With `O=C1[C@@H](NS(=O)(=O)c2cc3ccc(Cl)nc3s2)CCN1Cc1cc2[nH]cccc-2n1`, the inhibition came to 23%.

In turn, `O=C1[C@@H](NS(=O)(=O)c2ccc(-c3ccncc3)s2)CCN1Cc1cc2c[nH]ccc-2n1` showed an inhibition of 21%. Same read-out and setting: to `O=C1[C@@H](NS(=O)(=O)c2ccc(-c3ccccn3)s2)CCN1CCNc1ccncc1` belongs 18%; to `O=C1[C@@H](NS(=O)(=O)c2ccc(-c3ccon3)s2)CCN1Cc1cc2c[nH]ccc-2n1`, 17%; to `O=C1[C@@H](NS(=O)(=O)c2cc3ccnc(Cl)c3s2)CCN1Cc1cc2c[nH]ccc-2n1`, 25%. Consider `O=C1[C@@H](NS(=O)(=O)c2cc3c(Cl)nccc3s2)CCN1CCNc1ccncc1`, for which the inhibition is 39%. Same read-out and setting: to `O=C1[C@@H](NS(=O)(=O)c2ccc(-c3ccon3)s2)CCN1Cc1cc2[nH]cccc-2n1` belongs 31%; to `O=C1[C@@H](NS(=O)(=O)c2ccc(-c3ccccn3)s2)CCN1Cc1cc2cc[nH]cc-2n1`, 17%; to `O=C1[C@@H](NS(=O)(=O)c2ccc(-c3ccccn3)s2)CCN1Cc1cc2[nH]cccc-2n1`, 8%.

Values taken from ChEMBL document CHEMBL1132870, “Solid-phase parallel synthesis of azarene pyrrolidinones as factor Xa inhibitors” (Bioorg Med Chem Lett, 2000).
